Experimental data collected from several papers.
Each line is one published result; the experiments were not run side by side.
Target: Insulin receptor-related protein (INSRR, Homo sapiens, UniProt P14616)

Compound	effect on	technique	concentration	remaining binding
O=C(NCCCN1CCOCC1)c1ccc(Nc2ncc(Cl)c(-c3ccc(Cl)s3)n2)cc1	binding	competition with immobilised ligand	1 µM	59%
CNCc1ccccc1-c1csc([C@@H](C)Nc2nc(C)nc3cc(OC)c(OC)cc23)c1	cell-free assay	competition with immobilised ligand	1 µM	95%
Cc1cnn2ncc(-c3ccnc(N(C)C)n3)c2c1	binding	–	1 µM	97%
O=C(NCC1CCOCC1)c1n[nH]cc1NC(=O)c1c(F)cccc1F	binding	competition with immobilised ligand	1 µM	88%
CN(c1nccc(-c2cnn3ncccc23)n1)C1CC1	binding	–	1 µM	100%
C=CC(=O)N1CCC(C(=O)NCC(=O)N2CCN(c3nc(-c4cnc(N)nc4C(F)F)nc(N4CCOCC4)n3)CC2)CC1	binding	competition with immobilised ligand	1 µM	96%
O=C1CCc2cc(Nc3cc(OC4CCOCC4)c([N+](=O)[O-])cc3Cl)ccc2N1	cell-free assay	competition with immobilised ligand	1 µM	100%
c1cncc(-c2cccc(Nc3nccc(NC4CCCCC4)n3)c2)c1	binding	competition with immobilised ligand	10 µM	74%
FC(F)(F)Oc1cccc(-c2cnc3ccc(-c4ccncc4)nn23)c1	cell-free assay	competition with immobilised ligand	5 µM	96%
O=C(Nc1cnc(Oc2ccc(F)cc2)nc1)N1CCc2ncccc2[C@@H]1c1ccc(F)cc1	cell-free assay	competition with immobilised ligand	1 µM	84%
COc1cnc(Nc2cccc(S(N)(=O)=O)c2)nc1N1CCN(c2ccccc2)CC1	binding	competition with immobilised ligand	1 µM	100%
F[C@@H]1CCN(c2nccc(-c3cnn4ncccc34)n2)C1	binding	–	1 µM	100%
NS(=O)(=O)c1cc(NC(=O)C2(c3ccccc3Cl)CC2)ccc1Oc1cccc(Cl)c1	cell-free assay	competition with immobilised ligand	1 µM	95%
N[C@@H]1CCN(c2nccc(-c3cnn4ncccc34)n2)C1	binding	–	1 µM	100%
Nc1ncc2c(n1)-c1c([nH]c3ccc(C#CC4CC4)cc13)CCCC2	binding	competition with immobilised ligand	1 µM	98%
CCOCCn1cc(C(=O)Nc2ccc(-n3nc(-c4cccnc4)cc3C(F)(F)F)cn2)ccc1=O	cell-free assay	competition with immobilised ligand	1 µM	100%
O=C(c1ccc(Nc2nccc(-c3cc4ccccc4s3)n2)cc1)N1CCC(N2CCCC2)CC1	binding	competition with immobilised ligand	1 µM	99%
COc1cnc(Nc2cccc(S(N)(=O)=O)c2)nc1N1CCN(c2ccccc2)C(=O)C1	binding	competition with immobilised ligand	1 µM	100%
C[C@H]1CCN(c2nccc(-c3cnn4ncccc34)n2)C1	binding	–	1 µM	98%
O=C(c1ccc(Nc2ncc(Cl)c(-c3cc4ccccc4s3)n2)cc1)N1CCC(N2CCCC2)CC1	binding	competition with immobilised ligand	1 µM	25%
CN(C)c1ncc(F)c(-c2cnn3ncccc23)n1	binding	–	1 µM	100%
Cc1nc(C2CCN(C(=O)c3ccc(OC(F)(F)F)cc3N)CC2)c2ncc(N3CCN(C)CC3)cc2n1	cell-free assay	competition with immobilised ligand	1 µM	100%
